pIC50: −log10 of the molar value. Calls of active or inactive are those of the source. The rule behind the calls is not given here.
Assays:
A549 [1] = assay: Induction of p53 protein expression in human A549 cells at 20 uM after 48 hrs by Western blot relative to untreated control; assay type: functional
How it was run: (§1)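 A549 cells (RPMI 1640, 2 mM glutamine, 10% FBS, 37 °C, 5% CO2) treated with compound; lysate proteins (50 µg) run on 5–15% SDS–PAGE, blotted to nitrocellulose, probed with mouse anti-human p53 (DO1) and anti-GAPDH monoclonals, then HRP secondary. p53 level given as fold increase over control; mean ± SD of three independent experiments, one-tailed Student's t-test.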

A549 [2] = assay: Antiproliferative activity against human A549 cells at 20 uM after 72 hrs by trypan blue exclusion method; assay type: functional; settings: A549, 72 h
A549 [3] = assay: Induction of p53 protein expression in human A549 cells at 10 uM after 72 hrs by Western blot relative to untreated control; assay type: functional; how it was run: as §1
A549 [4] = assay: Induction of p53 protein expression in human A549 cells at 10 uM after 48 hrs by Western blot relative to untreated control; assay type: functional; how it was run: as §1
A549 [5] = assay: Induction of p53 protein expression in human A549 cells at 20 uM after 72 hrs by Western blot relative to untreated control; assay type: functional; how it was run: as §1
A549 [6] = assay: Induction of DNA damage in human A549 cells; assay type: functional, cell-based
A549 [7] = assay: Cell cycle arrest in human A549 cells assessed as accumulation at S phase; assay type: functional, cell-based
[8] = biological target: Epidermal growth factor receptor (Homo sapiens, UniProt P00533); assay: Inhibition of EGFR autophosphorylation in human A549 cells
Chain of Epidermal growth factor receptor (P00533 whole entry): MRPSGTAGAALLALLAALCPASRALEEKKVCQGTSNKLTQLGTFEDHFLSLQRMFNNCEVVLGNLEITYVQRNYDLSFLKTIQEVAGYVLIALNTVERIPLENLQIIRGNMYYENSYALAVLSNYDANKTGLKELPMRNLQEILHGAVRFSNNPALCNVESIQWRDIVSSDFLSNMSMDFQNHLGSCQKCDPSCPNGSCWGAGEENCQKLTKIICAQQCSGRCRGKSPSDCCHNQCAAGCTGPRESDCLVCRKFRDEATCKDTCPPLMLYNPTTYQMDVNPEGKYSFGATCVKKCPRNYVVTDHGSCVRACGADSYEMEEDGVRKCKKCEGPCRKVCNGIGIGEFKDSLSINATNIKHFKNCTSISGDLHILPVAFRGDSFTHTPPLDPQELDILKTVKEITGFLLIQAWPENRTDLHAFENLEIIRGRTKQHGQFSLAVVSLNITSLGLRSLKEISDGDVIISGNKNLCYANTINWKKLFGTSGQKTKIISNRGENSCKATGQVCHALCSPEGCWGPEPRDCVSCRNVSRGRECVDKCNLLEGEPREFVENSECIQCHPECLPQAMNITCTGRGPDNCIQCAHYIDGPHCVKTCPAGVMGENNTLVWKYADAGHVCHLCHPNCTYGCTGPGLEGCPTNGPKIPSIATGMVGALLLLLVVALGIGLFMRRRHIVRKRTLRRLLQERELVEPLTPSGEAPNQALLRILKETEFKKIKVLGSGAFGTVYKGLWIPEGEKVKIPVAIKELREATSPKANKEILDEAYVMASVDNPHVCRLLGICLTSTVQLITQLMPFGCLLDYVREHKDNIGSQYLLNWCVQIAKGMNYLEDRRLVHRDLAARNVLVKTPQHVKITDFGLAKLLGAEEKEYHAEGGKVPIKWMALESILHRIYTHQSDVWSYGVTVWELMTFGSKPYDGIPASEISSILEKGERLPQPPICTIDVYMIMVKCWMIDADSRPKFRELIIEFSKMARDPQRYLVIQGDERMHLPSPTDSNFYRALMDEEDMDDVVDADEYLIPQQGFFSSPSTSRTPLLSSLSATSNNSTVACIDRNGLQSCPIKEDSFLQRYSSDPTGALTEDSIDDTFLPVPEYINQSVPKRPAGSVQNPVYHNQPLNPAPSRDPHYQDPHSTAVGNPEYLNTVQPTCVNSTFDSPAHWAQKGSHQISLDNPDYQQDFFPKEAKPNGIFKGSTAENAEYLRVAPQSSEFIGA

SMILES	fold change (FC) (A549 [1])	inhibition at 20 µM (A549 [2]) [%]	also measured
CN1C(=O)/C(=C\c2ccccc2)N(CCc2ccccc2)C1=O	1	31	–
O=C1NC(=O)N(c2ccccc2)/C1=C/c1ccccc1	–	18	–
CCCCN1C(=O)NC(=O)/C1=C/c1ccc(Cl)cc1	–	26	–
CCCCCCN1C(=O)NC(=O)/C1=C/c1ccccc1	–	0	–
O=C1NC(=O)N(CCc2cccc(Cl)c2)/C1=C/c1ccccc1	–	10	–
O=C1NC(=O)N(CCc2ccccc2)/C1=C\c1ccc(O)cc1	1.5	44	fold change (FC) (A549 [3]): 1.7; fold change (FC) (A549 [4]): 0.9; fold change (FC) (A549 [5]): 2.7
O=C1NC(=O)N(Cc2ccccc2)/C1=C/c1ccc(O)cc1	1.8	41	–
CCCCN1C(=O)NC(=O)/C1=C\c1ccc(Cl)cc1	–	29	–
CCCCN1C(=O)NC(=O)/C1=C/c1ccccc1	–	18	–
O=C1NC(=O)N(CCc2cccc(Cl)c2)/C1=C\c1ccccc1	1.5	49	fold change (FC) (A549 [3]): 1.1; fold change (FC) (A549 [4]): 0.7; fold change (FC) (A549 [5]): 2.2
CN1C(=O)NC(=O)/C1=C\c1ccccc1	1.1	5.7	–
CN1C(=O)NC(=O)/C1=C/c1ccccc1	1	16	–
O=C1NC(=O)N(CCc2ccccc2)/C1=C\c1ccccc1	1.3	42	–
O=C1NC(=O)N(Cc2ccccc2)/C1=C\c1ccc(O)cc1	2	32	–
CCCCCCN1C(=O)NC(=O)/C1=C\c1ccccc1	–	14	–
O=C1NC(=O)N(Cc2ccccc2)/C1=C/c1ccccc1	–	2.9	–
O=C1NC(=O)N(CCc2ccccc2)/C1=C\c1cccc(Cl)c1	1.2	43	fold change (FC) (A549 [3]): 1.4; fold change (FC) (A549 [4]): 0.9; fold change (FC) (A549 [5]): 1.9
CN1C(=O)/C(=C/c2ccccc2)N(CCc2ccccc2)C1=O	1	45	–
O=C1NC(=O)N(CCc2ccccc2)/C1=C\c1cccc(O)c1	1.1	40	–
CC(=O)Nc1ccc(/C=C2/C(=O)NC(=O)N2CCc2ccccc2)cc1	–	32	–
O=C1NC(=O)N(Cc2ccccc2)/C1=C\c1ccccc1	1.7	42	fold change (FC) (A549 [3]): 1.8; fold change (FC) (A549 [4]): 1.1; fold change (FC) (A549 [5]): 2.6
COc1ccc(/C=C2\C(=O)NC(=O)N2CCc2ccccc2)cc1	1	35	–
O=C1NC(=O)N(CCc2ccccc2)[C@@H]1Cc1ccccc1	1	7.2	–
O=C1NC(=O)N(CCc2ccccc2)/C1=C/c1ccc(O)cc1	2.3	53	fold change (FC) (A549 [3]): 1.4; Activity (A549 [6]): Active; Activity (A549 [7]): Active; fold change (FC) (A549 [4]): 1; fold change (FC) (A549 [5]): 3.2; pIC50 [8]: 4.72
O=C1NC(=O)N(CCc2ccccc2)/C1=C/c1cccc(Cl)c1	–	35	–
CC(=O)Nc1ccc(/C=C2\C(=O)NC(=O)N2CCc2ccccc2)cc1	1.7	39	–
CCCCN1C(=O)NC(=O)/C1=C\c1ccccc1	–	6.8	–
O=C1NC(=O)N(c2ccccc2)/C1=C\c1ccccc1	–	26	–
O=C1NC(=O)N(CCc2ccccc2)/C1=C/c1ccccc1	1.2	9.4	–
O=C1NC(=O)N(CCc2ccccc2)/C1=C/c1cccc(O)c1	0.9	28	–
